In ChEMBL document CHEMBL1122353, “DNA binding studies of 7-bulky-substituted actinomycin analogues” (J Med Chem, 1983):
*1 amine or outer side, *2 acyl side, *3 side chain or, on linkers, in order; H or OH if unused. Where a SMILES comes first, the peptide text is derived from it. Bridges are numbered along the chain shown (N, C = ends). Roman numbers before positions name the chains, in order. [ ]: non-standard residue; d: D form. Actinocin(9to1) = Cc1c2oc3c(C)ccc(C(=O)[*:1])c3nc-2c(C(=O)[*:2])c(N)c1=O; NMeV = CN[C@H](C(=O)O)C(C)C; Sar = CNCC(=O)O

Columns and labels:
Nucleic Acid [1] = assay: Time constant of slowest dissociation step of drug from DNA complex; format: functional
Method in brief: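 Purified calf thymus DNA–drug complexes were held in 0.01 M phosphate buffer (pH 7.0) at 20 °C, with a DNA (nucleotide):drug ratio of 20:1. 5% NaDodSO4 was added to sequester free drug. Absorbance decay was followed over time at a wavelength chosen for each drug (430–492 nm). τ was taken as the time constant of the slowest dissociation step.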

DNA (Bos taurus) = assay: Apparent binding constant for calf thymus DNA
Nucleic Acid [2] = assay: Increase in thermal denaturation temperature of calf thymus DNA; format: functional; conditions: Bos taurus

Structure (SMILES): Cc1c2oc3c(C)c(O)c(N)c(C(=O)N4OC(=O)[C@H](C(C)C)N(C)C(=O)CCNC(=O)[C@@H]5CCCN5C(=O)[C@H](C(C)C)NC(=O)[C@@H]4[C@@H](C)O)c3nc-2c(C(=O)N2OC(=O)[C@H](C(C)C)N(C)C(=O)CCNC(=O)[C@@H]3CCCN3C(=O)[C@H](C(C)C)NC(=O)[C@@H]2[C@@H](C)O)c/c1=N/Cc1ccc[nH]1
- rel T (Nucleic Acid [1]): 225
- K app (DNA (Bos taurus)): 9.2e+07 M⁻¹
- ΔTm (Nucleic Acid [2]): 16 °C

Structure (SMILES): Cc1c2oc3c(C)c(O)c(N)c(C(=O)N4OC(=O)[C@H](C(C)C)N(C)C(=O)CCNC(=O)[C@@H]5CCCN5C(=O)[C@H](C(C)C)NC(=O)[C@@H]4[C@@H](C)O)c3nc-2c(C(=O)N2OC(=O)[C@H](C(C)C)N(C)C(=O)CCNC(=O)[C@@H]3CCCN3C(=O)[C@H](C(C)C)NC(=O)[C@@H]2[C@@H](C)O)cc1=N
- rel T (Nucleic Acid [1]): 125
- K app (DNA (Bos taurus)): 2.3e+07 M⁻¹
- ΔTm (Nucleic Acid [2]): 8 °C

Structure (SMILES): Cc1c2oc3c(C)ccc(C(=O)N[C@@H]4C(=O)N[C@H](C(C)C)C(=O)N5CCC[C@H]5C(=O)N(C)CC(=O)N(C)[C@@H](C(C)C)C(=O)O[C@@H]4C)c3nc-2c(C(=O)N[C@@H]2C(=O)N[C@H](C(C)C)C(=O)N3CCC[C@H]3C(=O)N(C)CC(=O)N(C)[C@@H](C(C)C)C(=O)O[C@@H]2C)c(N)c1=O (I: T[dV]P[Sar][NMeV] / II: T[dV]P[Sar][NMeV]; ester I:1-I:C, II:1-II:C; linker I:N-II:N via Actinocin(9to1))
- rel T (Nucleic Acid [1]): 100
- ΔTm (Nucleic Acid [2]): 8 °C

Structure (SMILES): Cc1c2oc3c(C)c(O)c(N)c(C(=O)N4OC(=O)[C@H](C(C)C)N(C)C(=O)CCNC(=O)[C@@H]5CCCN5C(=O)[C@H](C(C)C)NC(=O)[C@@H]4[C@@H](C)O)c3nc-2c(C(=O)N2OC(=O)[C@H](C(C)C)N(C)C(=O)CCNC(=O)[C@@H]3CCCN3C(=O)[C@H](C(C)C)NC(=O)[C@@H]2[C@@H](C)O)c/c1=N/Cc1ccc(Cl)c(Cl)c1
- rel T (Nucleic Acid [1]): 60
- K app (DNA (Bos taurus)): 2.6e+07 M⁻¹
- ΔTm (Nucleic Acid [2]): 7 °C
